Experiment: Toxicity liver stage against HepG2, at 10uM
Type: cell-based
Parameters: test concentration 10 uM, cell line HepG2-A16-CD81EGFP
Settings: human, HepG2-A16-CD81EGFP cells; read-out: INHIBITION
Procedure, shortened: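 Uninfected HepG2-A16-CD81EGFP cells, 3 × 10^3 per well, 1536-well, plated on prespotted compound at 10 μM final, parasite-free screening media added to match infected plates; puromycin 10 μM positive, DMSO 0.5% negative; run in parallel with 48 h PbLuc assay at 37 °C, 5% CO2; viability by CellTiter-Glo luminescence, normalized to controls.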

SMILES | cytotoxicity at 10 µM [%]
CC(=O)NC[C@H]1COCc2nc3c(C)cccc3n21 | 8.65
c1ccc(-c2nnc([C@H]3CCN(C4CCC4)C3)o2)cc1 | 1.74
CCOC(=O)N1CCC(OC)c2ccccc2N(C)C(=O)C1 (configuration not stated) | 7.58
CN1CCN(S(=O)(=O)c2cccc(S(=O)(=O)C3CCS(=O)(=O)C3)c2)CC1 (configuration not stated) | 6.29
O=C(NCCc1ccccn1)C1(n2cnnn2)CCCCC1 | 0.801
Cn1ccc2ccc(C(=O)Nc3nc[nH]n3)cc21 | -1.55
O=C(Cn1cnc2sccc2c1=O)NCCc1nnc2ccccn12 | 3.57
COc1ccc2c(ccn2CCC(=O)Nc2n[nH]c(CC(C)C)n2)c1 | 8.29
O=C(NCC(O)(c1ccco1)C1CC1)c1c(F)cccc1Cl (configuration not stated) | -2.69
CCN1CC2(CC1=O)CN(C(=O)C(C)C)CCN(S(C)(=O)=O)C2 (configuration not stated) | -4.54
O=C(C1CCOCC1)N1C[C@@H]2OCCN(CCN3CCCC3)[C@@H]2C1 | -3.83
CC(=O)NCC(=O)N1Cc2nc(COCc3csc(C)n3)oc2C1 | 0.503
Cc1nc(-c2noc3ccc(C(=O)NCCN4CCOCC4)cc23)cs1 | 4.19
CC(C)Cc1nnc2sc(-c3cc(C(C)C)n[nH]3)nn12 | 8.08
CNc1nc2c(s1)C(c1ccccc1F)CC(=O)N2 (configuration not stated) | 4.43
O=C(O)CCC(=O)Nc1nn(Cc2ccc(F)cc2)cc1Cl | 13.8
Cc1nn(COc2cccc(F)c2)c(C)c1NC(=O)C1CC1 | 5.62
CCn1nc(C)c2nc(C)nc(NCCc3ccccc3)c21 | 25.2
COc1ccccc1CNC(=O)c1[nH]ncc1Cl | 1.72
O=C(CO)N1CCC(c2cncc(-c3cccc(Cl)c3)n2)CC1 | -0.105
Cc1ccc(Nc2nccc(C3CN(CC(N)=O)C3)n2)nc1 | -1.91
Clc1ccc(CN2CCC3(CC2)CC(c2cccnc2)=NO3)cc1 | 17.5
O=C(Nc1ccccc1)N1CCn2c(nnc2C2CCCN2)C1 (configuration not stated) | 2.91

SMILES | cytotoxicity at 10 µM [%]
O=C1Nc2ccccc2CN(CC2CC2)C12CCNC2 (configuration not stated) | 6.09
Cc1c(C(=O)N2CCS(=O)(=O)CC2)nnn1-c1ccc2ncccc2c1 | -5.82
Cc1ccnc(N2CCCC(c3nncn3C3CC3)C2)n1 (configuration not stated) | -5.45
O=C(COCC1CC1)N1CCCC1c1nc(-c2ccccc2F)c[nH]1 (configuration not stated) | -0.025
Cc1[nH]ncc1CCCNC(=O)N1CCC(C(N)=O)CC1 | -3.62
CN(Cc1cc(Br)cs1)Cc1nnsc1Cl | -7.38
O=C(CCc1ccccn1)NC1CCN(c2cccc(Cl)c2)C1 (configuration not stated) | 17.1
O=C(Cc1cccc(O)c1)NC1CCN(c2cccc(Cl)c2)C1 (configuration not stated) | 17.1
Cc1ccc(C(=O)OC(C)Cn2cccn2)c(=O)[nH]1 (configuration not stated) | 3.35
Cc1nn(-c2ccc(F)cc2)c2[nH]nc(N)c12 | 13.6
COC(=O)CSCc1noc(-c2ccc(Cl)cc2)n1 | 1.94
COCCSCC(=O)NCc1ccnc(N(C)C)c1 | 9.88
Cn1cc(C(=O)Nc2ccc(CN3CCOCC3)cn2)cn1 | 6.95
CC(C)OCCNC1(c2ccc(F)cc2)CCOCC1 | -4.78
COc1ccc(CNC(=O)N(C)CC(C)(C)O)cc1OC | 6.89
CCc1nc2n(n1)CC(NCc1nc(C)c(C)o1)CC2 (configuration not stated) | -11
Cc1nn(C)cc1C(=O)NC(CC(C)C)C(=O)Nc1cc[nH]n1 (configuration not stated) | -2.33
COCc1cccc(C(=O)N2CCCN(C(=O)OCC(C)C)CC2)c1 | -10
CCCn1cc(NC(=O)c2ccc(N(C)CC)cc2)ccc1=O | -0.704
CC(C)c1nn(C)c(N(C)C)c1CNCc1ccnn1C | 0.926
O=C(C1SCCc2sccc21)N1CCN(CC(F)F)CC1 (configuration not stated) | -4.5
CN(C)C(=O)c1cccc(NC(=O)CN2CCCCC2C2OCCO2)c1 (configuration not stated) | -6.95
CCOc1ccc(CNC(C)c2cccc(S(=O)(=O)NC)c2)cc1 (configuration not stated) | 16.1

SMILES | cytotoxicity at 10 µM [%]
Cc1ccc(N2CCCC(N(C)Cc3ccccn3)C2)nn1 (configuration not stated) | -4.01
Cc1cc2n(n1)CC(CNC1CCN(C(=O)C3CC3)CC1)CN2 (configuration not stated) | 5.17
CC(C)(C)S(=O)(=O)CCNC(=O)c1cnc(-c2ccccc2)nc1 | 2.92
CC(=O)NCCNC(=O)Nc1cccc(Cl)c1SC(F)F | -13.1
COc1ccc(CC(=O)NC2CCc3nc(C)cn3C2)cc1 (configuration not stated) | 9.55
CCOC1CCN(C(=O)c2ccc(-n3ncc(C#N)c3N)cc2)CC1 | -1.1
COCCN(CC(C)C)C(=O)c1cccc(Nc2cnccn2)c1 | -9.59
CC(C#N)CNS(=O)(=O)c1ccc(Br)c(F)c1 (configuration not stated) | -12.3
CN1CC(Nc2nc3c(cnn3C(C)(C)C)c(=O)[nH]2)CCC1=O (configuration not stated) | -4.26
COc1ccc2c(c1)C(NCCc1ncc(C)s1)CCCO2 (configuration not stated) | -3.86
Cc1cccn2cc(CNCc3cccc4c3OCCCO4)nc12 | 15.5
COCC(O)CN(C)c1ccnc2cc(Br)ccc12 (configuration not stated) | 5.02
CC(C)c1noc(CCNC(=O)N2CCN(c3cccs3)CC2)n1 | -5.37
CCNc1cc2c(nn1)CCN(C(=O)c1cc3ccccc3[nH]c1=O)C2 | -1.41
Cc1occc1CNC(=O)C1CCCN1C(=O)C1CC1 (configuration not stated) | 7.98
COc1cc(N2CCC3(CC2)CN(S(C)(=O)=O)c2ccccc23)ncn1 | 12.8
CC(C)CN1C(=O)CO[C@@H]2CNC[C@H]21 | -110
Cn1nc(CN2CCCCC2)c2c1CN(C(=O)c1ccccc1)C2 | 4.83
COc1ccc([C@@H]2CN(c3cc(OC)ncn3)C[C@H]2N(C)C)cc1 | 6.98
N[C@@H](C(=O)N1CCN(c2ccccc2Cl)C(=O)C1)c1ccccc1 | -0.823
CNC(=O)c1n[nH]c2c1C(c1cccc3nsnc13)CC(=O)N2 (configuration not stated) | -13
CCO[C@H]1C[C@@H](O)C12CCN(S(=O)(=O)c1ccccc1OC)CC2 | 2.01
CCn1c(C)nnc1SCCNC(=O)Cn1cnc2ccccc2c1=O | 8.28

SMILES | cytotoxicity at 10 µM [%]
Cc1ccc(C)c2c(O)cc(CN3CCC(c4nncn4C)CC3)nc12 | -2.24
CCC[C@H]1CN(Cc2ccc(N(C)C)nc2)C[C@@H]1NS(=O)(=O)CC | -11.9
CC(C)c1cc(C(=O)N(C)C(C)c2nccs2)no1 (configuration not stated) | -9.15
Cc1ccc(CN2CCN(C3CCC3)CC2CCO)o1 (configuration not stated) | -2.46
Cn1ccnc1CN1CCC(Cn2cc(-c3ccncc3)nn2)CC1 | -4.5
CC(=O)NC1CCN(c2nc(N)nc3c2CCCC3)C1 (configuration not stated) | 0.452
C=C(C)CN1CCC(n2cc(C3CCCC3)nn2)CC1 | 4.98
CO[C@H]1CN(C(=O)c2cc3ccccc3[nH]2)CC[C@H]1N | 11
Cc1cc(C)c2[nH]c(=O)c(CN3CCCC4(C3)CN(C)C(=O)O4)cc2c1 (configuration not stated) | -14.3
Nc1ccnc(-c2cc(NC3CCNCC3)nc3[nH]ccc23)c1 | 3.18
O=C(c1cn(CCN2CCCCC2)nn1)N1CCSCC1 | 2.34
COCC(=O)N1C[C@@H](C)[C@](O)(C(C)C)C1 | 1.69
N#Cc1ccccc1CN1CCCC(c2nccn2CC2CCC2)C1 (configuration not stated) | -5.06
COCC(Nc1ncnc2sc(C)c(C)c12)c1ccnn1C (configuration not stated) | -4.53
O=C(c1ccc2nccn2c1)N1CCC(CCn2cccn2)CC1 | -1.63
CC(C)c1cc(N(C)Cc2noc(C3CCCC3)n2)n2nccc2n1 | -0.0395
c1cc2c(cc1Cn1cc(C3CCOC3)nn1)CCCO2 (configuration not stated) | 2.03
O=C(O)c1cn(CC2CCCN(c3ccc4ccccc4n3)C2)nn1 (configuration not stated) | -7.14
Cc1ncsc1CCC(=O)N1CCCC[C@H](N(C)C)C1 | -22.5
CCCS(=O)(=O)c1ncc(CN2CCC(CO)CC2)n1CC1CCCO1 (configuration not stated) | 7
CCn1ccnc1CN1C[C@@H](CN2CCCC2)[C@@H](CO)C1 | -9.96
CC(C)(C)N1CC(C(=O)N2CCN(CCn3cccc3)CC2)CC1=O (configuration not stated) | 18.7
Cc1ccc(-c2nc(CNC3CCc4ncnn4C3)co2)c(C)c1 (configuration not stated) | -9.5

SMILES | cytotoxicity at 10 µM [%]
Cc1ccccc1CS(=O)(=O)CC(=O)NC1CCCCNC1=O (configuration not stated) | -7.23
Cc1cc(C)c(OCC(=O)NS(=O)(=O)c2cccnc2)c(C)c1 | -1.35
Cc1cc(NC(=O)NCC(C)O)n(C)n1 (configuration not stated) | 1.69
CC(C)c1nnc2n1CCN(CC(=O)N1CCc3ccccc3C1)C2 | -5.92
Cc1cccc(OCCC(=O)N2CCN(S(=O)(=O)N(C)C)CC2)c1C | 2.66
CCc1noc(C)c1C(=O)N1CCCC1c1c(C)nn(C)c1OC (configuration not stated) | -12.1
CC(NC(=O)NCCCn1cccn1)c1ccc2c(c1)NC(=O)CO2 (configuration not stated) | -5.07
c1ccc(CN2CCc3ncnc(N4CCCC4)c3CC2)nc1 | -8.35
O[C@@H]1CCN(CC2CCOC2)[C@H]1Cc1ccccc1 (some centres not stated) | -7.98
CC(=O)N1Cc2ccnn2CC(C(=O)NCc2cccnc2)C1 (configuration not stated) | -97
CN1C[C@@H](COCC2CC2)[C@H]2CCN(Cc3ccco3)CC[C@H]2C1=O | -4.6
CN(C)c1ncc2c(n1)C1(CCN(CC3CC3)C1)COC2 (configuration not stated) | -12.9
COCC1c2c(cnn2C)CCN1C(=O)c1cccn1C (configuration not stated) | -94.1
Cc1ncnc2c1CCN(C(=O)CN(C)C)CC2 | 0.964
O=C(c1ccccc1F)N1CCC2(CC1)CC(Oc1ccccn1)CO2 (configuration not stated) | -113
Cc1noc([C@]23COC[C@H]2CN(C(=O)CN(C)C)C3)n1 | -104
c1csc(CN2Cc3[nH]nc(COCC4CC4)c3C2)c1 | 6.22
c1ccc(CN2C[C@H]3CC[C@@H](C2)N(Cc2nnc(C4CC4)o2)C3)cc1 | -8.42
CC(c1cn2ncsc2n1)n1cc2[nH]cccc-2c1=O (configuration not stated) | -3.74
COc1cccc(CNCC2(COc3cccnc3)C[C@@H](O)[C@@H](O)C2)c1 (some centres not stated) | -5.57
